A short description of series [1]: Inhibition of AMLV gp120 binding to human CD4 expressed in canine CF2Th cells coexpressing CCR5 after 2 to 4 hrs by luciferase reporter gene assay. The format is cell-based, Amphotropic murine leukemia virus. A general note: A reporter such as luciferase makes a cellular process visible.
The nature of series [2]: Binding affinity to HIV1 full length gp120 by isothermal titration calorimetric assay. The arrangement: species or system Human immunodeficiency virus 1. In a few lines:
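ITC titration of full-length monomeric gp120 with ligand at 25 °C.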
(In general: In ITC the heat of successive injections is recorded.)

For series [3], the system named is Human immunodeficiency virus 1. The experiment in a line: Activation of HIV1 isolate YU2 infectivity in CD4 negative dog CF2Th cells expressing CCR5 by luciferase reporter gene assay relative to TS-2-224. Conditions: human immunodeficiency virus 1, cf2th. The series is classed as organism-based.
Series [4] can be described thus: Inhibition of HIV1 isolate YU2 gp120 binding to human CD4 expressed in dog CF2Th cells coexpressing CCR5 after 2 to 4 hrs by luciferase reporter gene assay. The format is cell-based, Human immunodeficiency virus type 1 (isolate YU2). The method, boiled down:
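HIV-1 YU2 infection of Cf2Th cells expressing CD4 and CCR5; the IC50 is for inhibition of viral entry.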

For series [5], the system named is Human immunodeficiency virus 1. The experiment in a line: Activation of HIV1 isolate YU2 infectivity in CD4 negative dog CF2Th cells expressing CCR5 by luciferase reporter gene assay relative to NBD556. The series is classed as organism-based. The settings on record: human immunodeficiency virus 1, cf2th. The method, boiled down: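 HIV-1 YU2 infection of CD4-negative Cf2Th-CCR5 cells; relative activation of viral infectivity is normalized to the reference CD4-mimetic agonist.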

In series [6] the test system is Human immunodeficiency virus 1. Briefly: Antiviral activity against 0.01 to 0.1 MOI HIV1 Env-pseudovirus Clade C infected in human TZM-bl cells after 30 mins by luciferase assay. The format is functional, organism-based. The settings on record: Human immunodeficiency virus 1, Clade C, 0.5 h. The method, boiled down:
(§1)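 Neutralization breadth is tested against a panel of 42 diverse Tier 2 clade B and C Env-pseudoviruses. IC50 values are summarized as geometric mean titers for the sensitive strains.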

The subject of series [7] is Human immunodeficiency virus 1. Briefly: Antiviral activity against 0.01 to 0.1 MOI HIV1 Env-pseudovirus Clade B infected in human TZM-bl cells after 30 mins by luciferase assay. The format is functional, organism-based. The settings on record: Human immunodeficiency virus 1, Clade B, 0.5 h. In a few lines:
as §1

The values that follow come from ChEMBL document CHEMBL2331214, “Structure-Based Design and Synthesis of an HIV-1 Entry Inhibitor Exploiting X-Ray and Thermodynamic Characterization” (ACS Med Chem Lett, 2013).

The term IC50 denotes the midpoint of a concentration-inhibition curve. Higher therefore signals lower potency. By Kd is commonly meant the concentration at which binding is half-saturated. Read a low Kd as higher affinity.

For `N=C(N)N[C@H]1Cc2ccccc2[C@@H]1NC(=O)C(=O)Nc1ccc(Cl)c(F)c1.O=CO`, the IC50 in series [1] was above 100 µM; in series [4], 22.9 µM. The molecule further had a Kd in series [2] of 0.25 µM. The “fold change (FC)” value in series [3] stood at 0.1.

On to `N=C(N)NCC1Cc2ccccc2C1NC(=O)C(=O)Nc1ccc(Cl)c(F)c1` (racemic), for which the IC50 in series [4] was found to be 10.3 µM.

On to `N=C(N)N[C@@H]1Cc2ccccc2[C@H]1NC(=O)C(=O)Nc1ccc(Cl)c(F)c1.O=CO`, for which the IC50 was above 100 µM in series [1] and 21.3 µM in series [4]. Binding in series [2] was characterised by a dissociation constant (Kd) of 0.3 µM. For the same molecule, the “fold change (FC)” value in series [3] is given as 0.

For `N=C(N)NCC[C@@H]1Cc2ccccc2[C@H]1NC(=O)C(=O)Nc1ccc(Cl)c(F)c1.O=CO`, the IC50 is above 100 µM in series [1] and 68.5 µM in series [4]. Besides, the “fold change (FC)” value in series [5] was 0. In series [2], this molecule registered a dissociation constant Kd of 2 µM.

`N=C(N)NCC[C@H]1Cc2ccccc2[C@@H]1NC(=O)C(=O)Nc1ccc(Cl)c(F)c1.O=CO`: the IC50 in series [1] was above 100 µM; in series [4] it was 28.2 µM. For the same molecule, the “fold change (FC)” value in series [5] is reported as 0.17. The Kd in series [2] is 0.34 µM.

As for `N=C(N)NC[C@@H]1Cc2ccccc2[C@H]1NC(=O)C(=O)Nc1ccc(Cl)c(F)c1.O=CO`, the IC50 is above 100 µM in series [1] and 37.9 µM in series [4]. Further, the “fold change (FC)” value in series [5] was determined as 0.11. Also, the Kd in series [2] worked out at 6.2 µM.

Consider `N=C(N)NC[C@H]1Cc2ccccc2[C@@H]1NC(=O)C(=O)Nc1ccc(Cl)c(F)c1.O=CO`, for which the IC50 was above 100 µM in series [1], 14 µM in series [6], 1.7 µM in series [7] and 2.3 µM in series [4]. Besides, the “fold change (FC)” value in series [5] came to 0. Also, in series [2], binding was put at a Kd of 0.11 µM.
